Published values gathered from unrelated publications.
Lines come from different studies, so protocols differ.
CDK4: Cyclin-dependent kinase 4 (CDK4, Homo sapiens, UniProt P11802)

For `Cc1nn(C)cc1-c1nc2c(N3CCN(Cc4ccc(Cl)cc4)CC3)c(Cl)cnc2[nH]1`, the remaining binding was 55% (Serine/threonine-protein kinase MRCK beta (CDC42BPB, Homo sapiens, UniProt Q9Y5S2); binding; competition with immobilised ligand; 1 µM).
`COC(=O)[C@H](CCCNC(=N)N)NC(=O)c1ccccc1` gave a Km of 10.8 mM (Protein-arginine deiminase type-3 (PADI3, Homo sapiens, UniProt Q9ULW8); enzyme activity; substrate).
For `COc1ncccc1-c1cnn2ccc(N3CCN(C(=O)OC(C)C)CC3)nc12`, the remaining binding was 100% (Myosin-IIIb (MYO3B, Homo sapiens, UniProt Q8WXR4); binding; competition with immobilised ligand; 1 µM).
`C#Cc1n[nH]c2c(-c3cn([C@@H](C)c4ccccn4)c(=O)[nH]c3=O)cc(F)cc12` has an inhibition of 10% (Tyrosine-protein kinase Fes/Fps (FES, Homo sapiens, UniProt P07332); enzyme activity; inhibitor; 0.1 µM).
The inhibition of `CCOC(=O)[C@H]1Cc2c(cc([N+](=O)[O-])cc2[N+](=O)[O-])[C@@H](O)[C@@]12C(=O)Nc1ccc([N+](=O)[O-])cc12` is reported as 42.8% (CDK4; cell-free assay; inhibitor; TR-FRET; 1 µM).
`Nc1ncc(-c2nc(N3CCOCC3)nc(N3CCOCC3)n2)c(C(F)F)n1` gave a remaining binding of 83% (Fibroblast growth factor receptor 3 (FGFR3, Homo sapiens, UniProt P22607, G697C); cell-free assay; competition with immobilised ligand; 10 µM).
With `COCCCOc1cc(C[C@@H](C[C@H](N)[C@@H](O)C[C@H](C(=O)NCC(C)(C)C(N)=O)C(C)C)C(C)C)ccc1OC` the inhibition was 70% (Renin (REN, Homo sapiens, UniProt P00797); enzyme activity; inhibitor; 10 nM).
For `Clc1cccc(-c2c[nH]c3nccc(N4CCOCC4)c23)c1`, the ΔTm was over 7.4 °C (Serine/threonine-protein kinase 3 (STK3, Homo sapiens, UniProt Q13188); thermal stability; DSF).
With `CCOC(=O)[C@H]1Cc2c(cc([N+](=O)[O-])cc2[N+](=O)[O-])[C@H](O)[C@]12C(=O)Nc1ccc(F)cc12` the inhibition was 32.6% (CDK4; cell-free assay; inhibitor; TR-FRET; 1 µM).
